Test results from PMC3846926 (Neuropharmacology, 2010).
Entries after “also recorded” stand apart in the source; their conditions may differ. Values belong to the molecule of their own block, whether it stands above or below them.

How the values were obtained:
homomeric ASIC2a = target: T1, homomeric ASIC2a (Rattus norvegicus, UniProt Q62962); test: ASIC2a current in transfected CHO cells, patch clamp; format: cell-based; conditions: pH 5, read-out: inhibition of ASIC2a current
T1 sequence (Q62962 1-512): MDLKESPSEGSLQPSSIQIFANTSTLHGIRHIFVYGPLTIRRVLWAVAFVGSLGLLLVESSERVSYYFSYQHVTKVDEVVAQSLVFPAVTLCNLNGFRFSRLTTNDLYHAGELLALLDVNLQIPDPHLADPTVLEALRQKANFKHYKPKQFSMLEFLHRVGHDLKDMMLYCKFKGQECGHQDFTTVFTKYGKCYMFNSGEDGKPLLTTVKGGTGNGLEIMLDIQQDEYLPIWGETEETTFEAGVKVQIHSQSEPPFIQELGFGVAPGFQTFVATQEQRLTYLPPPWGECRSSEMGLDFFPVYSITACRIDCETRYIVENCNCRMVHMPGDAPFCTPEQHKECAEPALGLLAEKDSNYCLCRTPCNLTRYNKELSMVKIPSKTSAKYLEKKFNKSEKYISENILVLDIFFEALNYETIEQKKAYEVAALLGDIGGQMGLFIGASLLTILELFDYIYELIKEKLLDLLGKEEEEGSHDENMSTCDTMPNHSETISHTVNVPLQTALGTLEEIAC
In short: (§1)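 CHO cells in F12 with 10% fetal bovine serum, cotransfected at ~50% confluence with the individual ASIC subunit cDNA (1.8 µg) plus GFP DNA (0.2 µg) per dish. GFP-positive cells whole-cell patch-clamped 48–72 h after plating, held at −60 mV. Activating pH: 6.0 (ASIC1a, 1b), 5.0 (ASIC2a), 6.5 (ASIC3). Test compound perfused 2 min. Currents normalized to control; IC50 from logistic fit; mean ± S.E.M.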

[1] = system: cultured hippocampal neurons; format: cell-based, mouse; conditions: 10 µM, current clamp
ASIC1a = target: T2, ASIC1a (Rattus norvegicus, UniProt P55926); test: ASIC1a currents in oocytes; format: cell-based; conditions: 100 µM
T2 sequence (P55926 1-526): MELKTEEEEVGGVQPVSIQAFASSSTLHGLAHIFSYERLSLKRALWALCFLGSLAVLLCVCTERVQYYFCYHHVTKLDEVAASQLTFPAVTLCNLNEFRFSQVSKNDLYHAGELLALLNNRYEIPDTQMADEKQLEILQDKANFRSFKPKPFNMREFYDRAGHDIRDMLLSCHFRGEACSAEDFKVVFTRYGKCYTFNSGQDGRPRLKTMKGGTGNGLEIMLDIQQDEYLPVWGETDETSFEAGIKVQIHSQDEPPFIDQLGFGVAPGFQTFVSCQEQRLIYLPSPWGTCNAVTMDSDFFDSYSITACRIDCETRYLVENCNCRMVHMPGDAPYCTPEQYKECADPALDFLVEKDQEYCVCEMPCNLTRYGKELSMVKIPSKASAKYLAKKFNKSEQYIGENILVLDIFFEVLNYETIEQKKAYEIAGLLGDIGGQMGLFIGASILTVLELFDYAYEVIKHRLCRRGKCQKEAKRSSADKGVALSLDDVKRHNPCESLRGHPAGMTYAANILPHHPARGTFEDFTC

homomeric ASIC1b = target: T3, homomeric ASIC1b (Rattus norvegicus, UniProt P55926); test: ASIC1b current in transfected CHO cells, patch clamp; format: cell-based; conditions: pH 6, read-out: inhibition of ASIC1b current
T3 sequence (P55926 1-559 isoform P55926-3): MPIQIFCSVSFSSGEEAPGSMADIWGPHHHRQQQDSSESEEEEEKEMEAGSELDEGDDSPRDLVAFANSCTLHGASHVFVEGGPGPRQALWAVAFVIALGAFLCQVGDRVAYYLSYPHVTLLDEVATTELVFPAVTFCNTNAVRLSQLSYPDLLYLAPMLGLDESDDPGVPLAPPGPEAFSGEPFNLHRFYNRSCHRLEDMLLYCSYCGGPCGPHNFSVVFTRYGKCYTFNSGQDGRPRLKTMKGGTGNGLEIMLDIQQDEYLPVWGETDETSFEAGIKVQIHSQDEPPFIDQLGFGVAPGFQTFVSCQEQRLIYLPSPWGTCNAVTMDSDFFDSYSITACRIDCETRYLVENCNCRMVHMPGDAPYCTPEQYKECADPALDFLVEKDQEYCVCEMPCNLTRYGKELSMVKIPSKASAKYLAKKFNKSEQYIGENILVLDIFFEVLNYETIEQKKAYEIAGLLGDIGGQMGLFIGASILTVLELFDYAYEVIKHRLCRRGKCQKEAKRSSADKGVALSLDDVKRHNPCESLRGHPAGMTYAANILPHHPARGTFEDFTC
In short: as §1

[2] = system: ENaC channels expressed in oocytes; test: ENaC current in Xenopus oocytes, two-electrode voltage clamp; format: cell-based; conditions: 100 µM; for effect on ENaC activities: oocytes; for relative current of ENaC with compound: relative to control without diarylamidine, holding -70 mV
In short: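 Defolliculated (collagenase, 60–120 min) stage V–VI Xenopus laevis oocytes were injected with 1 ng ENaC α/β/γ cRNA and kept 3 days at 19 °C in low-Na+ ringer. Two-electrode voltage clamp at −70 mV, 22–26 °C, in ringer pH 7.4. Amiloride superfusion was replaced by amiloride-free solution, then test compound (100 µM) was applied without amiloride. Amiloride-sensitive current recorded at 1 kHz.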

homomeric ASIC3 = target: T4, homomeric ASIC3 (Rattus norvegicus, UniProt O35240); test: ASIC3 current in transfected CHO cells, patch clamp; format: cell-based; conditions: pH 6.5, read-out: inhibition of ASIC3 current
T4 sequence (O35240 1-533): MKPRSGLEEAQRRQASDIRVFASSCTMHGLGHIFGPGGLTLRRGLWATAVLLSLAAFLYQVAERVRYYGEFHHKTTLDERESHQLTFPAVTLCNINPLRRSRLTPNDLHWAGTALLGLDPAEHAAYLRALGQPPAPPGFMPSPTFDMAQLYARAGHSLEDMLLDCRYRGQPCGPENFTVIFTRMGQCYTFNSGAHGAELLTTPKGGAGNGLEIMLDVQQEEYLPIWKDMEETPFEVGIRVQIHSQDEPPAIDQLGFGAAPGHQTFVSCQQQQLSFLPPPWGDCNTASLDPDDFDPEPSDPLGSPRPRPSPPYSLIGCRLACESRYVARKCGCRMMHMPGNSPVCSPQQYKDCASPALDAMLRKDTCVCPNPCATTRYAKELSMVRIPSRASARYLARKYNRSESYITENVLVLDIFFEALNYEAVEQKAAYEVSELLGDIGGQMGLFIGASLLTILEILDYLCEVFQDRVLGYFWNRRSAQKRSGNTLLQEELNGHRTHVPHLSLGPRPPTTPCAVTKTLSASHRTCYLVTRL
In short: as §1

[3] = system: ASIC currents in cultured hippocampal neurons; test: ASIC currents in primary cultured hippocampal neurons, whole-cell voltage clamp; format: cell-based, mouse; conditions: for Inhibition (potency), grade in words: diarylamidines of Table 1, cultured hippocampal neurons; for effect on rates of desensitization of ASIC currents: sub-maximal concentrations
homomeric ASIC1a = target: T5, homomeric ASIC1a (Rattus norvegicus, UniProt P55926); test: ASIC1a current in transfected CHO cells, patch clamp; format: cell-based
T5 sequence (P55926 1-526): T2 sequence (P55926 1-526)
In short: as §1

ENaC = conditions: read-out: IC50 on ENaC; very weak inhibition; ref Ugawa et al., 2007; cited from earlier work
ASIC current = conditions: Wu et al., 2004, cited from earlier work
[4] = 200 µM, cultured hippocampal neurons

inhibition at 3 µM (homomeric ASIC2a): 51 ± 6.1%
block of ASIC1a currents in oocytes (ASIC1a): almost completely
inhibition at 3 µM (homomeric ASIC1b): 92 ± 0.5%
inhibition at 3 µM (homomeric ASIC3): 74 ± 0.6%
IC50 (homomeric ASIC1a): ~3 µM
inhibition at 3 µM (homomeric ASIC1a; CHO, pH 6, read-out: inhibition of ASIC1a current): 39 ± 3.8%
Compound: N=C(N)c1ccc(/N=N/Nc2ccc(C(=N)N)cc2)cc1 [Diminazene]
effect on low pH-induced depolarization and excitation [1]: dramatically attenuated; also recorded: markedly attenuated
effect on ENaC activities [2]: did not inhibit; also recorded: ineffective
relative current of ENaC with compound [2]: 1.11 ± 0.05
desensitization time constant of ASIC currents ([3]; 1 µM by perfusion, control 1.7 ± 0.2 s): 0.4 ± 0.1 s
Inhibition (potency), grade in words [3]: Strong inhibition
desensitization time constant of ASIC currents ([3]; diminazene 3 µM co-applied with pH 5.8, control 1.6 ± 0.3 s): 0.4 ± 0.1 s

Compound: N=C(N)c1ccc2cc(OC(=O)c3ccc(N=C(N)N)cc3)ccc2c1 [Nafamostat]
IC50 (ENaC): ~1000 µM

Compound: Cc1ccc(C(=O)Nc2ccc(S(=O)(=O)O)c3cc(S(=O)(=O)O)cc(S(=O)(=O)O)c23)cc1NC(=O)c1cccc(NC(=O)Nc2cccc(C(=O)Nc3cc(C(=O)Nc4ccc(S(=O)(=O)O)c5cc(S(=O)(=O)O)cc(S(=O)(=O)O)c45)ccc3C)c2)c1 [suramin]
effect on ASIC currents ([3]; 500 µM, cultured hippocampal neurons): failed to inhibit

Compound: CC1(C)[C@@H](OC(=O)CCC(=O)O)CC[C@]2(C)[C@H]3C(=O)C=C4[C@@H]5C[C@@](C)(C(=O)O)CC[C@]5(C)CC[C@@]4(C)[C@]3(C)CC[C@@H]12 [Carbenoxolone]
effect on ASIC currents [3, 4]: failed to inhibit; also recorded: did not inhibit

IC50 [3]: 1.5 µM
Compound: N=C(N)c1ccc(/C=C/c2ccc(C(=N)N)cc2O)cc1 [Hydroxystilbamidine]
effect on ENaC activities ([2]; listed as HSB): did not inhibit
relative current of ENaC with compound [2]: 1.02 ± 0.04
Inhibition (potency), grade in words [3]: Strong inhibition
effect on rates of desensitization of ASIC currents [3]: did not have marked effects

Compound: O=C(Nc1cccc(C2=NCCN2)c1)Nc1cccc(C2=NCCN2)c1 [Imidocarb]
inhibition of ASIC currents [3, 4]: Inhibit 42 ± 7% at 200 µM

block of ASIC1a currents in oocytes (ASIC1a): almost completely
Compound: N=C(N)c1ccc(-c2cc3ccc(C(=N)N)cc3[nH]2)cc1 [DAPI, 4′,6-diamidino-2-phenylindole]
effect on ENaC activities [2]: did not inhibit; also recorded: ineffective
relative current of ENaC with compound [2]: 0.98 ± 0.04
Inhibition (potency), grade in words [3]: Strong inhibition
effect on rates of desensitization of ASIC currents [3]: did not have marked effects

block of ASIC1a currents in oocytes (ASIC1a): 77%
Compound: N=C(N)c1ccc(OCCCCCOc2ccc(C(=N)N)cc2)cc1 [Pentamidine]
effect on ENaC activities [2]: did not inhibit; also recorded: ineffective
relative current of ENaC with compound [2]: 1.02 ± 0.03
Inhibition (potency), grade in words [3]: Inhibition
effect on rates of desensitization of ASIC currents [3]: did not have marked effects

Compound: Cn1cc(NC(=O)c2cc(NC(=O)CN=C(N)N)cn2C)cc1C(=O)NCCC(=N)N [Netropsin]
effect on ASIC currents ([3]; 100 µM, cultured hippocampal neurons): did not inhibit
effect on ASIC currents ([3]; concentration not given): without effect; also recorded: failed to inhibit

Compound: N=C(N)NC(=O)c1nc(Cl)c(N)nc1N [Amiloride]
IC50 (ASIC current; read-out: IC50 on ASIC current, ref Waldmann et al., 1997): 10 to 20 µM
concentration required to completely block the neuronal ASIC currents (ASIC current; ref Baron et al., 2002): 200 to 500 µM
effect on desensitization of ASIC current ([3]; amiloride 80 µM co-applied with pH 5.8): did not accelerate; also recorded: little effect
desensitization time constant of ASIC currents ([3]; amiloride 80 µM co-applied with pH 5.8, control 0.83 ± 0.15 s): 0.72 ± 0.14 s
